# High-throughput results (PubChem BioAssay)
# NR2E3 ag-1 – activates human photoreceptor nuclear receptor NR2E3; 320,000 tested, 0.12% active; inhibition of corepressor binding, % at 4.78 µM; Q9Y5X4; GST-NR2E3/biotin-RetCOR TR-FRET, 1536-well;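 active means percent inhibition above the cutoff of mean plus 3 SD of all tested compounds, set per screening campaign, cut at about 20% in these data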;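 further: 0% = DMSO wells and 100% = biotin wells as full block of FRET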
# Target sequence (Q9Y5X4 whole entry, looked up): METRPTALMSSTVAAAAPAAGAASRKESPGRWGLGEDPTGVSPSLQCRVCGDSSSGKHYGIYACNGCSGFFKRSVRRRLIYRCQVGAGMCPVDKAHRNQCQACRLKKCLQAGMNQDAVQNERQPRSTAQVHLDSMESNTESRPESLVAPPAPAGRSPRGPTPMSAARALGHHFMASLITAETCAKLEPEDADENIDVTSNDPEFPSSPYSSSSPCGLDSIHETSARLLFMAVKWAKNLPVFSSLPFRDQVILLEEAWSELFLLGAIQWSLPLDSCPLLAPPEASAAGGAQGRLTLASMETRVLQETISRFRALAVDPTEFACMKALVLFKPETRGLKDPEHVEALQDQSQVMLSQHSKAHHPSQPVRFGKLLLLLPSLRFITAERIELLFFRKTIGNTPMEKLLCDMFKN
#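 Material: NR2E3–RetCOR corepressor complex | Quantity: 1.35 nM GST-tagged NR2E3 final | Schedule: 5 h at 4 °C | Replication: Singlicate compound wells | Reagent: RetCOR corepressor, biotinylated, 7 nM | Controls: Biotin wells as high control, 0.6% DMSO wells as low control | Signal: TR-FRET, Eu(K)-anti-GST donor, streptavidin-D2 acceptor, ex 340, em 617/671 nm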
# PG9 binder – binds the HIV-1 gp120 antibody PG9 | TR-FRET gp120-PG9 antibody binding | inhibition, % at 6.7 µM | 360,000 tested, 0.43% active | AID 624416; in the data active means inhibition above about 8.5%
# rCAG RNA binder – r(CAG) repeat RNA binding; TO-PRO-1 dye displacement fluorescence; AID 651821; inhibition, % at 3 µM; 370,000 tested, 1.3% active;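 active means inhibition above the plate cutoff, the mean of all test compounds on that plate plus 3 SD, cut at about 35% in these data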;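 further: 0% = DMSO alone and 100% = 100 µM mitoxantrone as full dye displacement; higher means more dye released from RNA so lower well fluorescence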
# NR2E3 ag-2 – human photoreceptor-specific nuclear receptor agonism; inhibition of corepressor binding, % at 3.98 µM; 360,000 tested, 0.35% active; CHO-S Gal4-NCOR/VP16-NR2E3 two-hybrid, luciferase;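 active means inhibition above the mean of all tested compounds plus 3 SD, cut at about 70% in these data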;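 further: 0% = DMSO with NR2E3 transfected cells and 100% = cells lacking NR2E3 construct; higher means lower luciferase signal from less NR2E3 corepressor binding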
# NR1D1 modulator – Rev-erb alpha (human) modulation. P20393. Rev-erbα–FITC-DNA binding, fluorescence polarization, 90 min. activity, % at 10 µM. 370,000 tested, 0.79% active;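 active means activity above about 14%, limit read from the data; passing the limit was not always enough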;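 further: 0% = DMSO wells with 35 nM protein and 100% = DMSO wells with 750 nM protein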
# * marks the source's active call; other numbers are inactive results; . = not tested or not shown. Shown are actives, neighbours in structure and some others; about 2.6% of the full set was active somewhere.
SMILES,NR2E3 ag-1,PG9 binder,rCAG RNA binder,NR2E3 ag-2,NR1D1 modulator
CCN1CCN(Cc2ccc(NC(=O)c3ccc(C)c(NC(=O)c4cncc(-c5cccs5)c4)c3)cc2C(F)(F)F)CC1,.,.,.,82*,.
Cc1ccc(NC(=O)CSc2nnc(-c3cnccn3)n2-c2ccccc2)cc1,5,16*,1,-4,19
Cc1nnc(NC(=O)c2sc3nc(-c4cccs4)cc(C(F)(F)F)c3c2N)s1,3,5,42*,25,6
O=C(C[C@H]1CC[C@H]2[C@@H](COC[C@@H](O)CN2C(=O)c2cnccn2)O1)NCc1ccc(Oc2ccccc2)cc1,.,-2,3,.,-1
CC(NCc1ccco1)C(=O)N1CCCC1 (stereo not given),.,.,6,.,4
O=C1N/C(=N\S(=O)(=O)Cc2ccccc2)S/C1=C/c1cc([N+](=O)[O-])ccc1O,5,0,71*,-2,8
CN(CC(=O)Nc1ccc(F)c(F)c1F)C(=O)c1ccc(-n2cncn2)cc1,2,-2,0,7,6
COc1ccc([C@@H]2CC=C(C(=O)O)[C@H](c3cccc(Cl)c3)N2S(=O)(=O)c2ccccc2C)cc1,-2,2,74*,-17,3
CCCCn1c(N)c(N(C)C(=O)c2cn(-c3ccccc3)nc2-c2ccccc2)c(=O)[nH]c1=O,3,1,3,6,0
CCN(c1ccccc1)S(=O)(=O)c1ccc(Cl)c(C(=O)Nc2ccncc2)c1,.,0,3,19,-2
Cc1ccc(C)c(N2CCN(S(=O)(=O)c3ccc4c(c3)CC(C)N4C(=O)C3CC3)CC2)c1 (stereo not given),2,0,4,-14,1
CC1CCc2c(sc(NC(=O)COC(=O)C3CCCO3)c2C#N)C1 (stereo not given),-1,2,0,4,4
COc1cc(/C=C(\C#N)c2nc3ccc(C)cc3[nH]2)cc([N+](=O)[O-])c1O,.,-8,63*,-141,1
Cc1nc2c(C(=O)NCc3ccc4c(c3)OCO4)c[nH]n2c(=O)c1Cl,-2,2,55*,-2,-6
CC(=O)Nc1ccc(S(=O)(=O)NCCSCc2cccc(Cl)c2)cc1,-4,-2,7,-10,9
CCOC(=O)N1CCN(C(=O)C[C@H]2C[C@@]3(C(=O)OC)C(=C[C@H](C(C)(C)C)O[C@@H]3C)N(Cc3ccc4c(c3)OCO4)C2=O)CC1,.,-2,2,.,3
O=C1NN(c2ccc(F)c(Cl)c2)C(=O)/C1=C\c1cccc(OC(=O)c2cccs2)c1,3,1,90*,-13,-1
[O-][N+](=Cc1ccccc1)CC1(O)CCCCC1,.,-2,0,-4,-2
O=S(=O)(Nc1nc2ccccc2s1)c1ccc(Br)s1,0,0,50*,42,.
CCc1ccc(S(=O)(=O)/N=C2/C=C(Sc3ncn[nH]3)C(=O)c3ccccc32)cc1,6,.,.,100*,.
COc1cc(C(=O)Nc2scc(-c3ccccc3)c2C(=O)O)cc(OC)c1OC,8,-1,49*,-18,0
CCOC(=O)Cc1csc(NC(=O)c2sc3nc4ccc(CC)cc4cc3c2N)n1,3,0,44*,-32,0
Cc1ccc2[nH]c(C(=O)N/N=C/c3ccccc3O)c(C)c2c1,-1,4,12,-120,3
O=C(O)CSc1cc(NS(=O)(=O)c2ccc(Cl)cc2)c2ccccc2c1O,-1,-1,37*,13,2
